From ChEMBL document CHEMBL4673367, “N-Benzyl-linoleamide, a Constituent of Lepidium meyenii (Maca), Is an Orally Bioavailable Soluble Epoxide Hydrolase Inhibitor That Alleviates Inflammatory Pain” (J Nat Prod, 2020) come the findings set out here.

For orientation: IC50 means the concentration at which inhibition is half-maximal. Broadly, the Cmax is the maximum level reached in the sampled fluid or tissue. One may read the AUC as the area under the concentration-time curve, a measure of exposure. A high value points to high exposure. As usually defined, the Tmax is the time at which the peak concentration occurs.

The source made the active and inactive calls. Some results are limits rather than exact numbers.

The target of data set [1] is T1, Bifunctional epoxide hydrolase 2 (Homo sapiens, UniProt P34913).
T1 sequence (P34913 whole entry): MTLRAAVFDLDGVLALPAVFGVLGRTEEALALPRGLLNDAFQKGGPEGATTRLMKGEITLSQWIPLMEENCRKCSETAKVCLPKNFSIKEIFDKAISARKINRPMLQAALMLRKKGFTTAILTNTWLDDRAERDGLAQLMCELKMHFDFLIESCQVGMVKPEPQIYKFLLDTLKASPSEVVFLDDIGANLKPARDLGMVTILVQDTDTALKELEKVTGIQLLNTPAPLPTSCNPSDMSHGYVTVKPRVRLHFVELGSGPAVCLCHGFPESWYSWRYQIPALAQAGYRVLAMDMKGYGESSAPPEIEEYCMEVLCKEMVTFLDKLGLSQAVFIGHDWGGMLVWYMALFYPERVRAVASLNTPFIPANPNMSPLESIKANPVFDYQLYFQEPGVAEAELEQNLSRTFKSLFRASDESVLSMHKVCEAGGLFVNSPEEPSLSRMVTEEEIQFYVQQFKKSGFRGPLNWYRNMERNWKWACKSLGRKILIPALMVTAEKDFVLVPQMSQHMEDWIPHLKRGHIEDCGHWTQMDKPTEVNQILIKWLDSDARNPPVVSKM
The data set is described as follows: Inhibition of recombinant human sEH expressed in baculovirus expression system using MNPC as substrate by fluorescence-based assay. Put shortly: (§1)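 Recombinant human, mouse or rat sEH tested with serial dilutions of inhibitor in 96-well format. MNPC substrate at 5 μM final. Fluorescent 6-methoxynaphthaldehyde product read at ex 330 / em 465 nm. IC50 derived from these readings.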

For data set [2], the target named is T2, Bifunctional epoxide hydrolase 2 (Mus musculus, UniProt P34914).
T2 sequence (P34914 whole entry): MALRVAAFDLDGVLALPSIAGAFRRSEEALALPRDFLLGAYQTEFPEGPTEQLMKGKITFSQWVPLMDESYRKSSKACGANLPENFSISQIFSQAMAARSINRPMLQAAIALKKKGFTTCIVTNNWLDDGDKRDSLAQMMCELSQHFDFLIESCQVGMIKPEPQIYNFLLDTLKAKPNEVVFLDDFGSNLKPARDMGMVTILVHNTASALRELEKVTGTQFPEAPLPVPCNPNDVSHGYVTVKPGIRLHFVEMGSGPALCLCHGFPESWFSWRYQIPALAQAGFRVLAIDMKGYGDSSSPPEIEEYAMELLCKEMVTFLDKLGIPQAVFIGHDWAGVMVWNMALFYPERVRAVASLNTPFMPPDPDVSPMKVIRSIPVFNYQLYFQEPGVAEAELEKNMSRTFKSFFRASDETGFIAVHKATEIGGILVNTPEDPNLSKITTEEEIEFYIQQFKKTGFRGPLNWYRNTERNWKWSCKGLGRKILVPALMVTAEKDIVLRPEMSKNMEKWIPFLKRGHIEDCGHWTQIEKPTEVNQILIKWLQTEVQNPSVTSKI
The data set is described as follows: Inhibition of recombinant mouse sEH expressed in baculovirus expression system using MNPC as substrate by fluorescence-based assay. Put shortly:
as §1

The target in data set [3] is T3, Bifunctional epoxide hydrolase 2 (Rattus norvegicus, UniProt P80299).
T3 sequence (P80299 whole entry): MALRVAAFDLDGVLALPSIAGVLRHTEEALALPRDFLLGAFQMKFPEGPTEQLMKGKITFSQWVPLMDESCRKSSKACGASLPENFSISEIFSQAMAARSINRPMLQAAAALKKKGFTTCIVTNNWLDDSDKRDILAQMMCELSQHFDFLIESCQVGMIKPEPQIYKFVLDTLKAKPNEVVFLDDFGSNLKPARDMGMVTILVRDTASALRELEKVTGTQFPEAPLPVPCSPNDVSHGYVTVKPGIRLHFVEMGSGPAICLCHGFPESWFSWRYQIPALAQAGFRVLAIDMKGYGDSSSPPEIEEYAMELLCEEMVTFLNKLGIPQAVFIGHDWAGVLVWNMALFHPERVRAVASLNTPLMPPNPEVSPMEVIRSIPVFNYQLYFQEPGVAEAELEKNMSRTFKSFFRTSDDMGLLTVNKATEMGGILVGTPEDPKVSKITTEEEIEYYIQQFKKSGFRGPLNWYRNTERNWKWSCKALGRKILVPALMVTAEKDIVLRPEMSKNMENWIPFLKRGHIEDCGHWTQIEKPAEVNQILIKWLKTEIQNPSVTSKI
Description: Inhibition of recombinant rat sEH expressed in baculovirus expression system using MNPC as substrate by fluorescence-based assay. The procedure, abridged:
as §1

The nature of data set [4]: Cmax in Sprague-Dawley rat at 100 mg/kg, po measured up to 96 hrs by LC/MS/MS analysis. It is filed as ADME, organism-based. Set-up: route oral, dose 100 mg/kg, time <=96. As to conditions: in vivo. Put shortly:
(§2)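 Male SD rats (8 weeks, 250–300 g, n=4/group) given a single oral gavage of 100 mg/kg in 100% NEOBEE 1053. Plasma concentrations followed over a 96-h time course. Blood processed and quantified by an earlier reported method. Parameters reported as mean ± SEM.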

Data set [5] can be described thus: Half life in Sprague-Dawley rat at 100 mg/kg, po measured up to 96 hrs by LC/MS/MS analysis. In kind it is ADME, organism-based. As to conditions: in vivo. Put shortly: as §2
The next data set has as its system Rattus norvegicus. The data set is described as follows: Antinociceptive activity against LPS-induced inflammatory pain Sprague-Dawley rat model assessed as increase in paw withdrawal threshold at 100 mg/kg, po measured up to 6 hrs by von Frey assay. In kind it is functional, organism-based. The following applies: time hrs <=6. The procedure, abridged: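 Male SD rats, n=4/group, randomized and blinded. Baseline von Frey mechanical withdrawal thresholds taken before dosing. Oral gavage of 100 mg/kg in 1 mL 100% NEOBEE 1053 (vehicle control alongside). Immediately after, 50 μL of 0.2 μg/mL LPS in saline injected intraplantar into one hind paw. Ipsilateral thresholds measured 3–5 times per rat per time point over 6 h. Expressed as percent of baseline, group mean ± SEM.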

A short description of data set [6]: AUC in Sprague-Dawley rat at 100 mg/kg, po measured up to 96 hrs by LC/MS/MS analysis. The following applies: in vivo. Set-up: route oral, dose 100 mg/kg, time <=96. In kind it is ADME, organism-based. The procedure, abridged: as §2
The nature of data set [7]: Tmax in Sprague-Dawley rat at 100 mg/kg, po measured up to 96 hrs by LC/MS/MS analysis. It is filed as ADME, organism-based. The following applies: in vivo. Put shortly:
as §2

On to `CC/C=C\C/C=C\C/C=C\CCCCCCCC(=O)NCc1cccc(OC)c1`, for which the half-inhibitory concentration (IC50) in data set [1] is 76 nM; in data set [2], 27 nM; in data set [3], 9.3 nM.
Regarding `CC/C=C\C/C=C\C/C=C\C/C=C\C/C=C\CCCC(=O)NCc1ccccc1`, the IC50 was found to be 111 nM in data set [1], 43 nM in data set [2] and 29 nM in data set [3].
The like results for `CCCCC/C=C\C/C=C\C/C=C\C/C=C\CCCC(=O)NCc1cccc(OC)c1` were, in that order, 55 nM, 73 nM and 22 nM.
Compound `CCCCC/C=C\C/C=C\CCCCCCCC(=O)NCc1ccccc1` came in with a Cmax in data set [4] of 519 nM. Further, the t1/2 in data set [5] stood at 9 h. Further, the IC50 in data set [1] is 155 nM; in data set [2], 44 nM; in data set [3], 41 nM. The result in the data set with Rattus norvegicus was Active. Further, the area under the curve (AUC) in data set [6] came out at 3.69 µM·h. Moreover, the Tmax in data set [7] came out at 3 h.
In the case of `CCCCC/C=C\C/C=C\CCCCCCCC(=O)NCCc1ccccc1`, the 50% inhibitory concentration (IC50) in data set [2] was 91 nM; in data set [3], 33 nM.
For `CCCCCCCCCCCCCCCC(=O)NCc1ccccc1`, the IC50 is 524 nM in data set [1], 422 nM in data set [2] and 370 nM in data set [3].
`CCCCCCCCCCCCCCCC(=O)NCc1ccc(OC)c(OC)c1`: the IC50 was 7060 nM in data set [1], over 100000 nM in data set [2] and 15900 nM in data set [3].
With `CC/C=C\C/C=C\C/C=C\CCCCCCCC(=O)NCCc1ccccc1`, the IC50 in data set [1] turned out to be 15 nM; in data set [2] it was 39 nM; in data set [3], 15 nM.
As to `CCCCCCCCCCCCCCCC(=O)NCc1cccc(OC)c1`, the IC50 in data set [1] was determined as 235 nM; in data set [2], 159 nM; in data set [3], 113 nM.
The like results for `CCCCC/C=C\C/C=C\CCCCCCCC(=O)NCc1ccc(OC)c(OC)c1` were, in that order, 104 nM, 148 nM and 111 nM.
The like results for `CCCCCCCCCCCCCCCCCC(=O)NCc1ccccc1` were, in that order, over 100000 nM, 59600 nM and 35800 nM.
For `CCCCC/C=C\C/C=C\C/C=C\C/C=C\CCCC(=O)NCc1ccccc1`, the IC50 in data set [1] is 123 nM; in data set [2] it was 50 nM; in data set [3] it was 40 nM.
The like results for `CCCCCCCC/C=C\CCCCCCCC(=O)NCc1cccc(OC)c1` were, in that order, 241 nM, 126 nM and 84 nM.
For `CCCCCCCC/C=C\CCCCCCCC(=O)NCc1ccccc1`, the IC50 in data set [1] stood at 893 nM; in data set [2] it was 265 nM; in data set [3], 198 nM.
As for `CCCCCCCCCCCCCCCCCC(=O)NCc1cccc(OC)c1`, the IC50 in data set [1] turned out to be 16100 nM; in data set [2] it was 89900 nM; in data set [3], 28700 nM.
As to `CC/C=C\C/C=C\C/C=C\CCCCCCCC(=O)NCc1ccc(OC)c(OC)c1`, the IC50 turned out to be 84 nM in data set [1], 122 nM in data set [2] and 90 nM in data set [3].
Compound `CC/C=C\C/C=C\C/C=C\CCCCCCCC(=O)NCc1ccccc1` yielded a maximum concentration (Cmax) in data set [4] of 54 nM. In data set [5], this compound had a t1/2 of 14.6 h. For the same compound, the IC50 in data set [1] amounted to 134 nM; in data set [2] it was 28 nM; in data set [3], 23 nM. Besides, in the data set on Rattus norvegicus, the outcome was inactive. For the same compound, the area under the curve (AUC) in data set [6] amounted to 0.723 µM·h. Besides, the Tmax in data set [7] was found to be 6 h.
Take `CCCCC/C=C\C/C=C\CCCCCCCC(=O)NCc1cccc(OC)c1`: the figures for the IC50 in data set [1], in data set [2] and in data set [3] were 92 nM, 38 nM and 43 nM, respectively.
With `CC/C=C\C/C=C\C/C=C\C/C=C\C/C=C\CCCC(=O)NCc1cccc(OC)c1`, the IC50 in data set [1] was 63 nM; in data set [2] it was 49 nM; in data set [3] it was 18.6 nM.
